Measurements published in ChEMBL document CHEMBL1124956, “Renin inhibitors based on dipeptide analogues. Incorporation of the hydroxyethylene isostere at the P2/P3 sites” (J Med Chem, 1990).

These molecules were tested against T1, Renin (Homo sapiens, UniProt P00797) (assay: In vitro inhibitory activity against human renal renin using radioimmunoassay for angiotensin I production).
T1 sequence (P00797 whole entry): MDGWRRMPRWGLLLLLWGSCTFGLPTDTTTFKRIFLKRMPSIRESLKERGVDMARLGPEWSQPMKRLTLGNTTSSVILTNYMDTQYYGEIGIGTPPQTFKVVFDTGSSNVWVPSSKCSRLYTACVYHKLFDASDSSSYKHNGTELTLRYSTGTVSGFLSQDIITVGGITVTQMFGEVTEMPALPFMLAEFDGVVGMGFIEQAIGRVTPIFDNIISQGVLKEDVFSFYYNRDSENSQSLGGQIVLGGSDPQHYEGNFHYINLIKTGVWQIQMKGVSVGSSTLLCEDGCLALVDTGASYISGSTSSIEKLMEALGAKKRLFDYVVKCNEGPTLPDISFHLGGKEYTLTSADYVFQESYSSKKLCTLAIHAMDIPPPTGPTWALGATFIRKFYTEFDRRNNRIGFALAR
Outline: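 Purified human renin enzyme, assayed in maleate buffer at pH 6.0. The remaining conditions follow a previously published protocol.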

IC50 [nM]	SMILES
19	C=C(C[C@H](O)[C@H](CC1CCCCC1)NC(=O)C(CCCCC)CC(O)[C@H](Cc1ccccc1)NC(=O)OC(C)(C)C)C(=O)NCC(C)C (stereo not given in full)
12	C=CCCCC(C[C@@H](O)[C@H](Cc1ccccc1)NC(=O)OC(C)(C)C)C(=O)N[C@@H](CC1CCCCC1)[C@@H](O)[C@@H](CO)CC(C)C (stereo not given in full)
6	C=C(C[C@H](O)[C@H](CC1CCCCC1)NC(=O)C(CC(C)C)NC(=O)[C@H](Cc1ccccc1)NC(=O)OC(C)(C)C)C(=O)NCC(C)C (stereo not given in full)
5.5	C=C(C[C@H](O)[C@H](CC1CCCCC1)NC(=O)C(CCCC)CC(O)[C@H](Cc1ccccc1)NC(=O)OC(C)(C)C)C(=O)NCC(C)C (stereo not given in full)
6	CC(C)C[C@H](C[C@@H](O)[C@H](Cc1ccccc1)NC(=O)OC(C)(C)C)C(=O)N[C@@H](CC1CCCCC1)[C@@H](O)[C@@H](CO)CC(C)C
25	C=C(C[C@H](O)[C@H](CC1CCCCC1)NC(=O)C(CC(C)C)CC(O)[C@H](Cc1ccccc1)NC(=O)OC(C)(C)C)C(=O)NCC(C)C (stereo not given in full)
> 10000	C=C(C[C@H](O)[C@H](CC1CCCCC1)NC[C@H](C)C[C@@H](O)[C@H](Cc1ccccc1)NC(=O)OC(C)(C)C)C(=O)NCC(C)C
8	C=CCCC[C@@H](C[C@@H](O)[C@H](Cc1ccccc1)NC(=O)OC(C)(C)C)C(=O)N[C@@H](CC1CCCCC1)[C@@H](O)CC(=C)C(=O)NCC(C)C
100	C=C(C[C@H](O)[C@H](CC1CCCCC1)NC(=O)[C@@H](C)C[C@@H](O)[C@H](Cc1ccccc1)NC(=O)OC(C)(C)C)C(=O)NCC(C)C
95	C=C(C[C@H](O)[C@H](CC1CCCCC1)NC(=O)[C@@H](C[C@@H](O)[C@H](Cc1ccccc1)NC(=O)OC(C)(C)C)Cn1ccnn1)C(=O)NCC(C)C
20	C=C(C[C@H](O)[C@H](CC1CCCCC1)NC(=O)[C@H](C)C[C@@H](O)[C@H](Cc1ccccc1)NC(=O)OC(C)(C)C)C(=O)NCC(C)C
1	C=CCCC[C@H](C[C@@H](O)[C@H](Cc1ccccc1)NC(=O)OC(C)(C)C)C(=O)N[C@@H](CC1CCCCC1)[C@@H](O)CC(=C)C(=O)NCC(C)C
2700	C=C(C[C@H](O)[C@H](CC1CCCCC1)NC(=O)[C@@H](C[C@H](O)[C@H](Cc1ccccc1)NC(=O)OC(C)(C)C)Cn1ccnn1)C(=O)NCC(C)C
2	C=C(C[C@H](O)[C@H](CC1CCCCC1)NC(=O)C(Cc1c[nH]cn1)NC(=O)[C@H](Cc1ccccc1)NC(=O)OC(C)(C)C)C(=O)NCC(C)C (stereo not given in full)
70	C=C(C[C@H](O)[C@H](CC1CCCCC1)NC(=O)C(CCCCCC)CC(O)[C@H](Cc1ccccc1)NC(=O)OC(C)(C)C)C(=O)NCC(C)C (stereo not given in full)
3000	C=C(C[C@H](O)[C@H](CC1CCCCC1)NC(=O)[C@H](C)C[C@H](O)[C@H](Cc1ccccc1)NC(=O)OC(C)(C)C)C(=O)NCC(C)C
10	C=C(C[C@H](O)[C@H](CC1CCCCC1)NC(=O)C(C)NC(=O)[C@H](Cc1ccccc1)NC(=O)OC(C)(C)C)C(=O)NCC(C)C (stereo not given in full)
18	C=CCCCC(NC(=O)[C@H](Cc1ccccc1)NC(=O)OC(C)(C)C)C(=O)N[C@@H](CC1CCCCC1)[C@@H](O)CC(=C)C(=O)NCC(C)C (mixture of isomers)
2	C=C(C[C@H](O)[C@H](CC1CCCCC1)NC(=O)C(CCCC)NC(=O)[C@H](Cc1ccccc1)NC(=O)OC(C)(C)C)C(=O)NCC(C)C (mixture of isomers)
20	C=C(C[C@H](O)[C@H](CC1CCCCC1)NC(=O)C(C)CC(O)[C@H](Cc1ccccc1)NC(=O)OC(C)(C)C)C(=O)NCC(C)C (single isomer, unassigned)
